Test results: ChEMBL document CHEMBL4715736, “Identification of anticancer agents based on the thieno[2,3-b]pyridine and 1H-pyrazole molecular scaffolds” (2016)

Columns and labels:
Type in all cases: functional
HOP-92 = test: Growth inhibition of human HOP-92 cells assessed as cell growth at 100 uM incubated for 48 hrs by sulforhodamine B assay relative to control; conditions: read-out: Activity
KM12 [1] = test: Growth inhibition of human KM12 cells assessed as cell growth at 100 uM incubated for 48 hrs by sulforhodamine B assay relative to control; conditions: read-out: Activity
OVCAR-3 = test: Growth inhibition of human OVCAR-3 cells assessed as cell growth at 100 uM incubated for 48 hrs by sulforhodamine B assay relative to control; conditions: read-out: Activity
MOLT-4 = test: Growth inhibition of human MOLT-4 cells assessed as cell growth at 1 uM incubated for 48 hrs by sulforhodamine B assay relative to control; conditions: read-out: Activity
ACHN = test: Growth inhibition of human ACHN cells assessed as cell growth at 100 uM incubated for 48 hrs by sulforhodamine B assay relative to control; conditions: read-out: Activity
Malme-3M = test: Growth inhibition of human Malme-3M cells incubated for 48 hrs by sulforhodamine B assay
Procedure, shortened: (§1)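 NCI60 panel at the NCI Developmental Therapeutics Program. Only compounds active in the 10 µM screen went to dose-response testing. GI50, the concentration giving 50% of maximal inhibition of proliferation, and TGI, the concentration giving total growth inhibition, were derived from the dose-response curves.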

MCF7 = test: Growth inhibition of human MCF7 cells assessed as cell growth at 100 uM incubated for 48 hrs by sulforhodamine B assay relative to control; conditions: read-out: Activity
NCI-H522 [2] = test: Growth inhibition of human NCI-H522 cells assessed as cell growth at 100 uM incubated for 48 hrs by sulforhodamine B assay relative to control; conditions: read-out: Activity
M14 = test: Growth inhibition of human M14 cells incubated for 48 hrs by sulforhodamine B assay; procedure, shortened: as §1
MDA-MB-231 = test: Growth inhibition of human MDA-MB-231 cells assessed as cell growth at 0.01 uM incubated for 48 hrs by sulforhodamine B assay relative to control; conditions: read-out: Activity
HCT-15 = test: Growth inhibition of human HCT-15 cells assessed as cell growth at 100 uM incubated for 48 hrs by sulforhodamine B assay relative to control; conditions: read-out: Activity
HCT-116 [3] = test: Growth inhibition of human HCT-116 cells assessed as cell growth at 0.01 uM incubated for 48 hrs by sulforhodamine B assay relative to control; conditions: read-out: Activity
KM12 [4] = test: Growth inhibition of human KM12 cells assessed as cell growth at 1 uM incubated for 48 hrs by sulforhodamine B assay relative to control; conditions: read-out: Activity
NCI-H522 [5] = test: Growth inhibition of human NCI-H522 cells incubated for 48 hrs by sulforhodamine B assay; procedure, shortened: as §1
T47D = test: Growth inhibition of human T47D cells incubated for 48 hrs by sulforhodamine B assay
Procedure, shortened: (§2)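 NCI DTP 60-line human tumour panel. Dose-response curves were run only for ligands active in the initial 10 µM screen. GI50 (concentration giving 50% of maximal inhibition of proliferation) and TGI (concentration giving total growth inhibition) were derived from these curves.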

DU-145 [6] = test: Growth inhibition of human DU-145 cells assessed as cell growth at 0.01 uM incubated for 48 hrs by sulforhodamine B assay relative to control; conditions: read-out: Activity
Procedure, shortened: (§3)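 NCI Developmental Therapeutics Program NCI60 panel. Compounds that were active in the 10 µM one-dose screen went on to dose–response testing. Growth at each concentration is expressed relative to untreated control (100%). GI50 (concentration giving 50% of maximal inhibition of proliferation) and TGI (concentration giving total growth inhibition) were derived from the curves.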

CCRF-CEM = test: Growth inhibition of human CCRF-CEM cells assessed as cell growth at 0.1 uM incubated for 48 hrs by sulforhodamine B assay relative to control; conditions: read-out: Activity; procedure, shortened: as §3
PC-3 [7] = test: Growth inhibition of human PC-3 cells incubated for 48 hrs by sulforhodamine B assay; procedure, shortened: as §2
SN12C = test: Growth inhibition of human SN12C cells assessed as cell growth at 1 uM incubated for 48 hrs by sulforhodamine B assay relative to control; conditions: read-out: Activity
SF-268 = test: Growth inhibition of human SF-268 cells assessed as cell growth at 0.01 uM incubated for 48 hrs by sulforhodamine B assay relative to control; conditions: read-out: Activity
OVCAR-5 = test: Growth inhibition of human OVCAR-5 cells assessed as cell growth at 0.01 uM incubated for 48 hrs by sulforhodamine B assay relative to control; conditions: read-out: Activity
K562 = test: Growth inhibition of human K562 cells incubated for 48 hrs by sulforhodamine B assay; procedure, shortened: as §1
Hs-578T [8] = test: Growth inhibition of human Hs-578T cells assessed as cell growth at 0.1 uM incubated for 48 hrs by sulforhodamine B assay relative to control; conditions: read-out: Activity
Hs-578T [9] = test: Growth inhibition of human Hs-578T cells assessed as cell growth at 0.01 uM incubated for 48 hrs by sulforhodamine B assay relative to control; conditions: read-out: Activity
PC-3 [10] = test: Growth inhibition of human PC-3 cells assessed as cell growth at 0.1 uM incubated for 48 hrs by sulforhodamine B assay relative to control; conditions: read-out: Activity
HT-29 = test: Growth inhibition of human HT-29 cells assessed as cell growth at 100 uM incubated for 48 hrs by sulforhodamine B assay relative to control; conditions: read-out: Activity
NCI/ADR-RES = test: Growth inhibition of human NCI/ADR-RES cells incubated for 48 hrs by sulforhodamine B assay; procedure, shortened: as §1
HOP-62 = test: Growth inhibition of human HOP-62 cells assessed as cell growth at 100 uM incubated for 48 hrs by sulforhodamine B assay relative to control; conditions: read-out: Activity
DU-145 [11] = test: Growth inhibition of human DU-145 cells assessed as cell growth at 100 uM incubated for 48 hrs by sulforhodamine B assay relative to control; conditions: read-out: Activity; procedure, shortened: as §3
UACC-257 = test: Growth inhibition of human UACC-257 cells assessed as cell growth at 1 uM incubated for 48 hrs by sulforhodamine B assay relative to control; conditions: read-out: Activity
MDA-MB-435 = test: Growth inhibition of human MDA-MB-435 cells assessed as cell growth at 1 uM incubated for 48 hrs by sulforhodamine B assay relative to control; conditions: read-out: Activity
SF-295 = test: Growth inhibition of human SF-295 cells assessed as cell growth at 0.1 uM incubated for 48 hrs by sulforhodamine B assay relative to control; conditions: read-out: Activity
NCI-H460 = test: Growth inhibition of human NCI-H460 cells assessed as cell growth at 100 uM incubated for 48 hrs by sulforhodamine B assay relative to control; conditions: read-out: Activity
HCT-116 [12] = test: Growth inhibition of human HCT-116 cells assessed as cell growth at 0.1 uM incubated for 48 hrs by sulforhodamine B assay relative to control; conditions: read-out: Activity
786-0 = test: Growth inhibition of human 786-0 cells assessed as cell growth at 100 uM incubated for 48 hrs by sulforhodamine B assay relative to control; conditions: read-out: Activity
[13] = read-out: LC50 (the source's name)

Question: Which growth at 100 µM (HOP-92) does the source give for `Nc1c(C(=O)Nc2ccccc2)sc2nc3c(cc12)CN(Cc1ccccc1)CC3` here?
Answer: -30%

Question: And the growth at 100 µM (KM12 [1])?
Answer: 25%

Question: What about the growth at 100 µM (OVCAR-3) of the same compound?
Answer: 20%

Question: And the growth at 1 µM (MOLT-4)?
Answer: 97%

Question: What about the growth at 100 µM (ACHN) of the same compound?
Answer: 10%

Question: What about the GI50 (Malme-3M) of the same compound?
Answer: 3.8 µM

Question: And the LC50 (Malme-3M)?
Answer: > 100 µM

Question: What about the TGI (Malme-3M) of the same compound?
Answer: > 100 µM

Question: What about the growth at 100 µM (MCF7) of the same compound?
Answer: 14%

Question: And the growth at 100 µM (NCI-H522 [2])?
Answer: 31%

Question: What about the GI50 (M14) of the same compound?
Answer: 30.8 µM

Question: What about the LC50 (concentration killing 50% of cells) (M14) of the same compound?
Answer: > 100 µM

Question: What about the TGI (M14) of the same compound?
Answer: > 100 µM

Question: And the growth at 0.01 µM (MDA-MB-231)?
Answer: 101%

Question: And the growth at 100 µM (HCT-15)?
Answer: 25%

Question: And the growth at 0.01 µM (HCT-116 [3])?
Answer: 100%

Question: And the growth at 1 µM (KM12 [4])?
Answer: 88%

Question: And the GI50 (NCI-H522 [5])?
Answer: 32.5 µM

Question: And the LC50 (NCI-H522 [5])?
Answer: > 100 µM

Question: And the TGI (NCI-H522 [5])?
Answer: > 100 µM

Question: What about the GI50 (T47D) of the same compound?
Answer: 16.2 µM

Question: And the TGI (T47D)?
Answer: > 100 µM

Question: And the CC50 (T47D; [13])?
Answer: > 100 µM

Question: What about the growth at 0.01 µM (DU-145 [6]) of the same compound?
Answer: 106%

Question: What about the growth at 0.1 µM (CCRF-CEM) of the same compound?
Answer: 96%

Question: And the GI50 (PC-3 [7])?
Answer: 27.1 µM

Question: And the TGI (PC-3 [7])?
Answer: > 100 µM

Question: And the CC50 (PC-3 [7]; [13])?
Answer: > 100 µM

Question: What about the growth at 1 µM (SN12C) of the same compound?
Answer: 87%

Question: And the growth at 0.01 µM (SF-268)?
Answer: 91%

Question: What about the growth at 0.01 µM (OVCAR-5) of the same compound?
Answer: 99%

Question: What about the GI50 (K562) of the same compound?
Answer: 9.1 µM

Question: What about the LC50 (concentration killing 50% of cells) (K562) of the same compound?
Answer: > 100 µM

Question: What about the TGI (K562) of the same compound?
Answer: > 100 µM

Question: What about the growth at 0.1 µM (Hs-578T [8]) of the same compound?
Answer: 92%

Question: What about the growth at 0.01 µM (Hs-578T [9]) of the same compound?
Answer: 88%

Question: What about the growth at 0.1 µM (PC-3 [10]) of the same compound?
Answer: 91%

Question: And the growth at 100 µM (HT-29)?
Answer: 8%

Question: And the GI50 (NCI/ADR-RES)?
Answer: 16.3 µM

Question: And the TGI (NCI/ADR-RES)?
Answer: > 100 µM

Question: What about the CC50 (NCI/ADR-RES; [13]) of the same compound?
Answer: > 100 µM

Question: And the growth at 100 µM (HOP-62)?
Answer: -24%

Question: And the growth at 100 µM (DU-145 [11])?
Answer: 16%

Question: And the growth at 1 µM (UACC-257)?
Answer: 84%

Question: And the growth at 1 µM (MDA-MB-435)?
Answer: 68%

Question: What about the growth at 0.1 µM (SF-295) of the same compound?
Answer: 90%

Question: What about the growth at 100 µM (NCI-H460) of the same compound?
Answer: 8%

Question: And the growth at 0.1 µM (HCT-116 [12])?
Answer: 92%

Question: What about the growth at 100 µM (786-0) of the same compound?
Answer: 22%
